FLuc inhib CS = counter-screen for luciferase assay inhibitors: firefly luciferase inhibition. P08659. inhibition, % at 10 µM. ATPLite firefly luciferase biochemical luminescence, 10 min. hit rate 1.5% among 200,000. AID 1006;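 active = inhibition above about 50% when tested at 10 µM, limit read from the data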
Target sequence (P08659 whole entry, looked up): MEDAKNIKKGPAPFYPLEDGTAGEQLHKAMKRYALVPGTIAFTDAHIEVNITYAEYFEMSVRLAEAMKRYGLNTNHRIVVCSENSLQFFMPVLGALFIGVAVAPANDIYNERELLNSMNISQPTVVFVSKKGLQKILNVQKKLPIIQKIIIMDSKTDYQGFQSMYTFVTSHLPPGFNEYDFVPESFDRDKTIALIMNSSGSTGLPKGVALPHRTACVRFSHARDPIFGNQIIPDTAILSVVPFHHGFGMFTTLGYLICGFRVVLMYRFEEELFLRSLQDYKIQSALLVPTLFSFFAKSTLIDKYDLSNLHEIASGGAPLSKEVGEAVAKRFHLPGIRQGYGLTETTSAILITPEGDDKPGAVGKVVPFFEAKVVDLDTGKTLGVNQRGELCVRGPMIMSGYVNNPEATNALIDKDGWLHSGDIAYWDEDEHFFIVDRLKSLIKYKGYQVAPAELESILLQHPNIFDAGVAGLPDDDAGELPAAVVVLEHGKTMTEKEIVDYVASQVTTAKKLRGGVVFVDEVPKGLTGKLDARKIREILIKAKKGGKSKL
C8 TRAIL sens = caspase-8 TRAIL sensitization. NB7+C8 cells + TRAIL, ATPlite viability luminescence. AID 624354. hit rate 1% among 360,000. inhibition (viability loss, TRAIL sensitization), % at 10 µM;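 active = compounds causing at least 50% loss of cell viability in the single-dose screen, relative to plate controls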
FLuc stim CS = firefly luciferase counter-screen for stimulation assays; ATPlite luciferase biochemical, luminescence, 10 min; 0 = ATP-free wells, 1 = DMSO control; P08659; activation factor at 10 µM; 200,000 tested, under 10 active;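 active = luciferase activation factor, scaled between plate controls, of at least 2 with compound at 10 µM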
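Material: Luciferase/luciferin reagent mix | Doses: Test compounds dosed from 2 mM stocks in 100% DMSO | Timing: 10 min incubation after luciferase reagent addition, room temperature | Measured by: Luminescence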
PPC-1+TRAIL kill = kills PPC-1 cancer cells in the presence of TRAIL | PPC-1 cells + TRAIL, ATPLite viability luminescence | cell killing (% activity), % at 4 µM or 5 µM | hit rate 0.41% among 220,000 | AID 1443;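 active = cell killing above 50% in the first pass at 4 µM, then a duplicate retest at 5 µM averaging 50% or more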
Hits are given with their value. Hits are enriched below; roughly 1.6% of the tested compounds scored in any of these assays.

Results for COc1ccc(S(=O)(=O)Nc2ccc3c(c2)OCO3)cc1 ?
FLuc inhib CS: inactive; C8 TRAIL sens: inactive; FLuc stim CS: inactive; PPC-1+TRAIL kill: inactive

What do the screens show for `CCCc1ccc(-c2cc(C(=O)NN3CCOCC3)c3ccccc3n2)cc1`?
FLuc inhib CS: 58.9; C8 TRAIL sens: inactive; FLuc stim CS: inactive; PPC-1+TRAIL kill: inactive

What do the screens show for `c1ccc(-c2ccc3ncccc3n2)cc1`?
C8 TRAIL sens: inactive

What do the screens show for `COc1ccc(C(=O)O/N=C(\N)c2ccc(OC)c(OC)c2)cc1`?
C8 TRAIL sens: 62

Results for Cc1nc2c(ccc3nc(NC(=O)c4ccc5c(c4)OCCO5)sc32)s1 ?
FLuc inhib CS: 86; C8 TRAIL sens: 80; FLuc stim CS: inactive; PPC-1+TRAIL kill: inactive

Results for CC(C)c1ccc(/C=C2\SC(=O)N(CC(=O)NC3C=CS(=O)(=O)C3)C2=O)cc1 (configuration not stated) ?
C8 TRAIL sens: 54

Results for Cc1ccc(/C=N/Nc2ccccn2)s1 ?
C8 TRAIL sens: inactive

How did COCCCNC(=O)c1cc(-c2cccnc2)nc2ccccc12 do in these assays?
C8 TRAIL sens: inactive

Results for CCCn1c(C)cc(C(=O)CN2C(=O)c3ccccc3S2(=O)=O)c1C ?
C8 TRAIL sens: 57.9

Results for Cc1cc(C(=O)Cn2nc(C(=O)O)c3ccccc3c2=O)c(C)n1-c1ccc(F)cc1 ?
FLuc inhib CS: 75.6; C8 TRAIL sens: inactive; FLuc stim CS: inactive; PPC-1+TRAIL kill: 57.1

What do the screens show for `CCOC(=O)N1C(=O)NC(=O)C1c1ccc(OC)cc1` (configuration not stated)?
C8 TRAIL sens: inactive

Results for COc1ccc(C(=O)NC2CCCc3ccccc32)cc1[N+](=O)[O-] (configuration not stated) ?
C8 TRAIL sens: inactive

How did O=C(Nc1ccc(-c2nc3ccccc3o2)cc1)C1CCCO1 (configuration not stated) do in these assays?
FLuc inhib CS: 78; C8 TRAIL sens: 59; FLuc stim CS: inactive; PPC-1+TRAIL kill: inactive

Results for Cc1ccc(NC(=O)CCNCc2ccco2)cc1S(=O)(=O)N(C)C ?
FLuc inhib CS: 79; C8 TRAIL sens: inactive; FLuc stim CS: inactive; PPC-1+TRAIL kill: inactive

Results for COC(=O)C[C@H]1CC[C@@H](NS(=O)(=O)c2ccc(C)cc2)[C@@H](CO)O1 ?
C8 TRAIL sens: inactive

What do the screens show for `Oc1ccc(/C=N/N2CCN(C3c4ccccc4-c4ccccc43)CC2)cc1`?
C8 TRAIL sens: inactive; PPC-1+TRAIL kill: inactive

How did Cc1cccc(NC(=O)C2CCN(C(=O)N3CCOc4ccccc43)CC2)c1C do in these assays?
C8 TRAIL sens: inactive

How did CCCCCCCCC(=O)N1C(C)CCC1C (configuration not stated) do in these assays?
C8 TRAIL sens: inactive

Results for COc1ccc(C(=O)Nc2ccc3[nH]ccc3c2)cc1 ?
C8 TRAIL sens: 92.5

How did CC(OC(=O)C1CCCCC1)C(=O)Nc1cccc([N+](=O)[O-])c1 (configuration not stated) do in these assays?
C8 TRAIL sens: inactive

Results for CN(C)c1ccc(N=Nc2ccc3ncccc3c2)cc1 ?
C8 TRAIL sens: 70.9

What do the screens show for `CCOc1cc(NC(=O)c2ccccn2)c(OCC)cc1NC(=O)c1ccccc1`?
FLuc inhib CS: inactive; C8 TRAIL sens: inactive; FLuc stim CS: inactive

What do the screens show for `C=CCc1c(C)nc(-c2ccccc2)nc1N/N=C/c1ccncc1`?
FLuc inhib CS: 53; C8 TRAIL sens: inactive; FLuc stim CS: inactive; PPC-1+TRAIL kill: inactive

How did CC(=O)c1ccc(N2CCN(c3ccc4cc(S(=O)(=O)N5CCC(C)CC5)ccc4n3)CC2)cc1 do in these assays?
C8 TRAIL sens: 60.1

Results for COc1cc(NS(=O)(=O)c2ccc(F)cc2)c(OC)cc1NC(=O)C1CC1 ?
FLuc inhib CS: inactive; FLuc stim CS: inactive; PPC-1+TRAIL kill: inactive

How did COc1ccccc1C(=O)NC(=O)COC(=O)c1cccc(NC(C)=O)c1 do in these assays?
C8 TRAIL sens: inactive

Results for C[C@H](CO)N1C[C@H](C)[C@@H](CN(C)S(=O)(=O)c2ccc(Oc3ccccc3)nc2)OCc2cn(nn2)CCCC1=O ?
C8 TRAIL sens: inactive

How did Cc1ccc(/C=N/c2sc3c(c2C#N)CCC3)s1 do in these assays?
FLuc inhib CS: 71.5; C8 TRAIL sens: inactive; FLuc stim CS: inactive; PPC-1+TRAIL kill: inactive

How did COC1OC2COC(c3ccccc3)OC2C2OC12 (configuration not stated) do in these assays?
C8 TRAIL sens: inactive

What do the screens show for `Cc1noc(N)c1C(=O)Nc1ccc(C(C)(C)C)cc1`?
FLuc inhib CS: 67; C8 TRAIL sens: 56; FLuc stim CS: inactive; PPC-1+TRAIL kill: inactive

How did CN(C)c1ccc(CNC(=O)CC[C@H]2O[C@@H](n3cnc4c(NC(=O)c5ccccc5)ncnc43)[C@H](O)[C@@H]2O)cc1 do in these assays?
C8 TRAIL sens: inactive

Results for Cc1ccc(NC(=O)c2ccc(CSc3nnc(C)s3)cc2)cc1 ?
FLuc inhib CS: 55.8; C8 TRAIL sens: inactive; FLuc stim CS: inactive; PPC-1+TRAIL kill: inactive

What do the screens show for `Cc1ccc(-c2nn(CC(=O)NCc3cc(-c4nn(C)c(=O)c5ccccc45)ccc3C)c(=O)c3ccccc23)cc1`?
FLuc inhib CS: inactive; C8 TRAIL sens: 62.5; FLuc stim CS: inactive; PPC-1+TRAIL kill: inactive

What do the screens show for `O=C(Nc1nc2c(F)cc(F)cc2s1)c1ccccn1`?
FLuc inhib CS: 66; C8 TRAIL sens: 71; FLuc stim CS: inactive; PPC-1+TRAIL kill: inactive

Results for CCOC(=O)c1ccc(NC(=O)Cn2ncc(Cl)c(Cl)c2=O)cc1 ?
FLuc inhib CS: inactive; C8 TRAIL sens: inactive; FLuc stim CS: inactive; PPC-1+TRAIL kill: inactive

How did O=C(N[C@@H]1C/C=C\C[C@H](CC(=O)N(CCO)Cc2ccccc2)C(=O)NC[C@@H](c2ccccc2)OC1=O)OCC1c2ccccc2-c2ccccc21 do in these assays?
C8 TRAIL sens: inactive

Results for COc1ccc(C(=O)Nc2cc(OC)cc(OC)c2)cc1 ?
FLuc inhib CS: 66.2; C8 TRAIL sens: inactive; FLuc stim CS: inactive; PPC-1+TRAIL kill: inactive

How did CCOc1ncccc1C(=O)OCC(=O)c1cc(C)n(Cc2ccco2)c1C do in these assays?
FLuc inhib CS: 66.8; C8 TRAIL sens: inactive; FLuc stim CS: inactive; PPC-1+TRAIL kill: inactive

How did COc1ccc(/C=N/Nc2cc(C)nc(-n3nc(C)cc3C)n2)c(OC)c1 do in these assays?
FLuc inhib CS: inactive; C8 TRAIL sens: 54.5; FLuc stim CS: inactive; PPC-1+TRAIL kill: inactive

How did O=C(COc1ccc(/C=N/NC(=O)c2cc3ccccc3o2)cc1Cl)Nc1ccccc1 do in these assays?
FLuc inhib CS: inactive; C8 TRAIL sens: 92.6; FLuc stim CS: inactive; PPC-1+TRAIL kill: inactive

How did COc1ccc(C(=O)CN2C(=O)c3ccccc3S2(=O)=O)cc1Br do in these assays?
C8 TRAIL sens: inactive

How did COc1ccc(OCC(=O)N/N=C(\C)c2ccc(-n3ccnc3)cc2)cc1 do in these assays?
FLuc inhib CS: 56.9; C8 TRAIL sens: inactive; FLuc stim CS: inactive; PPC-1+TRAIL kill: inactive

How did CCN1/C(=C/C=C/C=C/c2sc3ccccc3[n+]2CC)Sc2ccccc21 do in these assays?
FLuc inhib CS: inactive; FLuc stim CS: inactive; PPC-1+TRAIL kill: inactive

What do the screens show for `COc1ccc(NC(=O)N(C)C[C@H]2OCCCC[C@H](C)Oc3ccc(NS(=O)(=O)c4cn(C)cn4)cc3C(=O)N([C@H](C)CO)C[C@@H]2C)cc1`?
C8 TRAIL sens: inactive

What do the screens show for `COc1ccc(C(=O)O/N=C(\C)c2ccccc2)cc1`?
FLuc inhib CS: 90; C8 TRAIL sens: inactive; FLuc stim CS: inactive; PPC-1+TRAIL kill: inactive

Results for Cc1nc(CSc2nnc(C)s2)cs1 ?
FLuc inhib CS: inactive; C8 TRAIL sens: inactive; FLuc stim CS: inactive; PPC-1+TRAIL kill: 87.3
